Each block holds one molecule with its values, some of them ahead of it.
Tests used:
[1] = target: Endothelin receptor type B (Rattus norvegicus) (UniProt P21451); assay: Inhibition of [125I]ET-1 binding to rat cerebellum membranes (Endothelin B receptor) was determined in a radioligand binding assay.
[2] = target: Endothelin-1 receptor (Rattus norvegicus); assay: Ability to inhibit Endothelin A receptor induced contractions in rabbit carotid artery rings (ETA) was determined in an in vitro functional assay.
Endothelin-1 receptor = target: T1, Endothelin-1 receptor (Rattus norvegicus, UniProt P26684); assay: Ability to inhibit binding of [125I]ET1 to membranes prepared from A10 rat thoracic aorta smooth muscle (Endothelin A receptor) was determined by radioligand binding assay; type: tissue-based
T1 sequence (P26684 whole entry): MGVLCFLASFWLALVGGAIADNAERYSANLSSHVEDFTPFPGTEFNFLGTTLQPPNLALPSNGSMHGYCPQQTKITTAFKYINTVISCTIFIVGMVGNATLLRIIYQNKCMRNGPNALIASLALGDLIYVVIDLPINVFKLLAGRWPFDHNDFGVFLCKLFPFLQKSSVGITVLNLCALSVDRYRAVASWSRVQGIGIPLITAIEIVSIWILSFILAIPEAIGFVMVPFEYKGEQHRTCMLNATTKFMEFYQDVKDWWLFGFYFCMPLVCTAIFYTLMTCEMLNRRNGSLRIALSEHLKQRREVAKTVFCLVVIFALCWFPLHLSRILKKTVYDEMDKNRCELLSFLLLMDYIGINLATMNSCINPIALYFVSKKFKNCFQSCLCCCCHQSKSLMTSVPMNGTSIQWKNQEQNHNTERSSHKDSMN
Procedure, shortened: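 Competition binding of [125I]ET-1 to membranes prepared from A10 rat thoracic aorta smooth muscle cells (ET_A). Data were fitted iteratively to a one- or two-site binding model, and Ki was calculated from the IC50. Values are reported as Ki ± SE.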

Sequence of Endothelin receptor type B (Rattus norvegicus) (P21451 whole entry, looked up): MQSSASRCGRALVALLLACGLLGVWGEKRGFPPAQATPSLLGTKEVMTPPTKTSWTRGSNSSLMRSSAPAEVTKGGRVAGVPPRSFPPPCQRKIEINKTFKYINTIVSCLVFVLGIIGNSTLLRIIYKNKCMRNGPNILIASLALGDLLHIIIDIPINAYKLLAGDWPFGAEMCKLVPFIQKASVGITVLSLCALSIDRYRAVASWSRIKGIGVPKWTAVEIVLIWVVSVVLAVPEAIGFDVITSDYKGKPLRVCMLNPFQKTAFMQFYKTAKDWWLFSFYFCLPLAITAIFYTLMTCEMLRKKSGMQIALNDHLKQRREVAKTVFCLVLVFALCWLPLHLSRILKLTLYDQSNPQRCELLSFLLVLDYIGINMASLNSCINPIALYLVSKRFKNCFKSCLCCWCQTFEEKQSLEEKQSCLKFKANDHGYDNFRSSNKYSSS

SMILES: Cc1noc(NS(=O)(=O)c2ccccc2-c2ccccn2)c1C
Ki [2]: 0.82 µM

SMILES: Cc1noc(NS(=O)(=O)c2ccccc2-c2cccs2)c1C
Ki [1]: > 200 µM

SMILES: Cc1noc(NS(=O)(=O)c2ccccc2Br)c1C
Ki (Endothelin-1 receptor): 8 µM

Further lines, results first:

Ki [1]: > 200 µM
SMILES: Cc1noc(NS(=O)(=O)c2ccccc2-c2cccnc2)c1C

Ki [1]: 66 µM
SMILES: Cc1noc(NS(=O)(=O)c2ccccc2-c2cc3ccccc3[nH]2)c1C

Ki [1]: > 200 µM
SMILES: Cc1noc(NS(=O)(=O)c2ccccc2-c2ccsc2)c1C

Ki [1]: > 200 µM
SMILES: Cc1noc(NS(=O)(=O)c2ccccc2-c2c[nH]c3ccccc23)c1C

Ki [1]: > 200 µM
Ki [2]: 8.8 µM
SMILES: Cc1noc(NS(=O)(=O)c2ccccc2-c2ncccn2)c1C

Source: ChEMBL document CHEMBL1131435, “Biphenylsulfonamide endothelin antagonists: structure-activity relationships of a series of mono- and disubstituted analogues and pharmacology of the orally active endothelin antagonist 2'-amino-N- (3,4-dimethyl-5-isoxazolyl)-4'-(2-methylpropyl)[1, 1'-biphenyl]-2-sulfonamide (BMS-187308)” (J Med Chem, 1998)
